In ChEMBL document CHEMBL1287795, “Synthesis and biological evaluation of 1H-benzimidazol-5-ols as potent HBV inhibitors” (Bioorg Med Chem Lett, 2010):
pIC50: −log10 of the molar value.

What was measured:
Hepatitis B virus [1] = assay: Antiviral activity against Hepatitis B virus infected in HepG2.2.15 assessed as inhibition of HBsAg production at <74.8 +/- 3.9 uM by EIA; assay type: functional, organism-based; conditions: hepg2 2.2.15
Hepatitis B virus [2] = assay: Antiviral activity against Hepatitis B virus infected in HepG2.2.15 assessed as inhibition of HBV replication at <74.8 +/- 3.9 uM by quantitative Southern blot hybridization analysis; assay type: functional, organism-based; conditions: hepg2 2.2.15
[3] = Cytotoxicity against human HepG2(2.2.15) after 9 days by neutral dye uptake method; assay type: cell-based; conditions: HepG2(2.2.15) cells
Summary of the method: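 Confluent 2.2.15 cells were exposed to compound in culture medium for 9 consecutive days, with untreated controls on every plate. Viability was read as neutral red uptake by absorbance at 510 nm relative to untreated cells, giving CC50. Mean and SD of three separate experiments.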

Hepatitis B virus [4] = assay: Antiviral activity against Hepatitis B virus infected in HepG2.2.15 assessed as inhibition of HBV replication at <227.0 +/- 4.1 uM by quantitative Southern blot hybridization analysis; assay type: functional, organism-based; conditions: hepg2 2.2.15
Hepatitis B virus [5] = assay: Antiviral activity against Hepatitis B virus infected in HepG2.2.15 assessed as inhibition of HBsAg production at <227.0 +/- 4.1 uM by EIA; assay type: functional, organism-based; conditions: hepg2 2.2.15
Hepatitis B virus [6] = assay: Antiviral activity against Hepatitis B virus infected in HepG2.2.15 assessed as inhibition of HBsAg production by EIA; assay type: functional, organism-based; conditions: HepG2 2.2.15
Summary of the method: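 HBsAg secreted into the medium by confluent 2.2.15 cultures (RPMI 1640, 2% FBS) measured by semiquantitative enzyme immunoassay eight days after the first of eight consecutive daily treatments. Medium and compound were renewed daily, with an untreated cell control. Gives the 50% inhibitory concentration; mean and SD from three separate experiments.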

Hepatitis B virus [7] = assay: Antiviral activity against Hepatitis B virus infected in HepG2.2.15 assessed as inhibition of HBV replication at <900.5 +/- 5.3 uM by quantitative Southern blot hybridization analysis; assay type: functional, organism-based; conditions: hepg2 2.2.15
[8] = Selectivity index, ratio of CC50 for human HepG2.2.15 cells to IC50 for inhibition of HBsAg production; assay type: functional
Summary of the method: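 SI = CC50/IC50. CC50 is from neutral red uptake after 9 days of treatment. IC50 is from HBsAg EIA after eight daily doses, in 2.2.15 cells.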

Hepatitis B virus [9] = assay: Antiviral activity against Hepatitis B virus infected in HepG2.2.15 assessed as inhibition of HBsAg production at <102.7 +/- 3.3 uM by EIA; assay type: functional, organism-based; conditions: hepg2 2.2.15
Hepatitis B virus [10] = assay: Antiviral activity against Hepatitis B virus infected in HepG2.2.15 assessed as inhibition of HBV replication at <102.7 +/- 3.3 uM by quantitative Southern blot hybridization analysis; assay type: functional, organism-based; conditions: hepg2 2.2.15
Hepatitis B virus [11] = assay: Antiviral activity against Hepatitis B virus infected in HepG2.2.15 assessed as inhibition of HBV replication at <64.5 +/- 2.8 uM by quantitative Southern blot hybridization analysis; assay type: functional, organism-based; conditions: hepg2 2.2.15
Hepatitis B virus [12] = assay: Antiviral activity against Hepatitis B virus infected in HepG2.2.15 assessed as inhibition of HBV replication at <506.3 +/- 3.2 uM by quantitative Southern blot hybridization analysis; assay type: functional, organism-based; conditions: hepg2 2.2.15
[13] = Selectivity index, ratio of CC50 for human HepG2.2.15 cells to IC50 for inhibition of Hepatitis B virus DNA replication; assay type: functional
Summary of the method: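 SI = CC50/IC50. CC50 is from neutral red uptake after 9 days of treatment. IC50 is from Southern blot of intracellular HBV DNA after eight daily doses, in 2.2.15 cells.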

Hepatitis B virus [14] = assay: Antiviral activity against Hepatitis B virus infected in HepG2.2.15 assessed as inhibition of HBsAg production at <2183.1 +/- 4.1 by EIA; assay type: functional, organism-based; conditions: hepg2 2.2.15
Hepatitis B virus [15] = assay: Antiviral activity against Hepatitis B virus infected in HepG2.2.15 assessed as inhibition of HBsAg production at <91.2 +/- 3.5 uM by EIA; assay type: functional, organism-based; conditions: hepg2 2.2.15
Hepatitis B virus [16] = assay: Antiviral activity against Hepatitis B virus infected in HepG2.2.15 assessed as inhibition of HBV replication by quantitative Southern blot hybridization analysis; assay type: functional, organism-based; conditions: HepG2 2.2.15
Summary of the method: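 Confluent 2.2.15 cells in RPMI 1640 with 2% FBS, dosed daily for eight consecutive days, with medium and compound replaced each day; untreated cell control. Intracellular HBV DNA quantified by Southern blot hybridization eight days after first treatment. IC50 is 50% inhibitory concentration; mean and SD of three separate experiments.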

Hepatitis B virus [17] = assay: Antiviral activity against Hepatitis B virus infected in HepG2.2.15 assessed as inhibition of HBsAg production at <64.5 +/- 4.2 uM by EIA; assay type: functional, organism-based; conditions: hepg2 2.2.15
Hepatitis B virus [18] = assay: Antiviral activity against Hepatitis B virus infected in HepG2.2.15 assessed as inhibition of HBV replication at <64.5 +/- 4.2 uM by quantitative Southern blot hybridization analysis; assay type: functional, organism-based; conditions: hepg2 2.2.15
Hepatitis B virus [19] = assay: Antiviral activity against Hepatitis B virus infected in HepG2.2.15 assessed as inhibition of HBsAg production at <163.9 +/- 4.4 uM by EIA; assay type: functional, organism-based; conditions: hepg2 2.2.15
Hepatitis B virus [20] = assay: Antiviral activity against Hepatitis B virus infected in HepG2.2.15 assessed as inhibition of HBsAg production at <80.1 +/- 3.5 uM by EIA; assay type: functional, organism-based; conditions: hepg2 2.2.15
Hepatitis B virus [21] = assay: Antiviral activity against Hepatitis B virus infected in HepG2.2.15 assessed as inhibition of HBsAg production at <76.3 +/- 3.3 uM by EIA; assay type: functional, organism-based; conditions: hepg2 2.2.15
Hepatitis B virus [22] = assay: Antiviral activity against Hepatitis B virus infected in HepG2.2.15 assessed as inhibition of HBV replication at <556.9 +/- 1.8 uM by quantitative Southern blot hybridization analysis; assay type: functional, organism-based; conditions: hepg2 2.2.15
Hepatitis B virus [23] = assay: Antiviral activity against Hepatitis B virus infected in HepG2.2.15 assessed as inhibition of HBV replication at <209.8 +/- 4.7 uM by quantitative Southern blot hybridization analysis; assay type: functional, organism-based; conditions: hepg2 2.2.15
Hepatitis B virus [24] = assay: Antiviral activity against Hepatitis B virus infected in HepG2.2.15 assessed as inhibition of HBV replication at <757.8 +/- 4.3 uM by quantitative Southern blot hybridization analysis; assay type: functional, organism-based; conditions: hepg2 2.2.15
Hepatitis B virus [25] = assay: Antiviral activity against Hepatitis B virus infected in HepG2.2.15 assessed as inhibition of HBsAg production at <60.8 +/- 4.6 uM by EIA; assay type: functional, organism-based; conditions: hepg2 2.2.15
Hepatitis B virus [26] = assay: Antiviral activity against Hepatitis B virus infected in HepG2.2.15 assessed as inhibition of HBV replication at <622.8 +/- 3.4 uM by quantitative Southern blot hybridization analysis; assay type: functional, organism-based; conditions: hepg2 2.2.15
Hepatitis B virus [27] = assay: Antiviral activity against Hepatitis B virus infected in HepG2.2.15 assessed as inhibition of HBV replication at <739.9 +/- 3.6 uM by quantitative Southern blot hybridization analysis; assay type: functional, organism-based; conditions: hepg2 2.2.15
Hepatitis B virus [28] = assay: Antiviral activity against Hepatitis B virus infected in HepG2.2.15 assessed as inhibition of HBsAg production at <245.1 +/- 4.8 uM by EIA; assay type: functional, organism-based; conditions: hepg2 2.2.15
Hepatitis B virus [29] = assay: Antiviral activity against Hepatitis B virus infected in HepG2.2.15 assessed as inhibition of HBV replication at <245.1 +/- 4.8 uM by quantitative Southern blot hybridization analysis; assay type: functional, organism-based; conditions: hepg2 2.2.15
Hepatitis B virus [30] = assay: Antiviral activity against Hepatitis B virus infected in HepG2.2.15 assessed as inhibition of HBsAg production at <101.2 +/- 3.8 by EIA; assay type: functional, organism-based; conditions: hepg2 2.2.15
Hepatitis B virus [31] = assay: Antiviral activity against Hepatitis B virus infected in HepG2.2.15 assessed as inhibition of HBV replication at <86.9 +/- 3.6 uM by quantitative Southern blot hybridization analysis; assay type: functional, organism-based; conditions: hepg2 2.2.15
Hepatitis B virus [32] = assay: Antiviral activity against Hepatitis B virus infected in HepG2.2.15 assessed as inhibition of HBsAg production at <86.9 +/- 3.6 uM by EIA; assay type: functional, organism-based; conditions: hepg2 2.2.15

pIC50 (Hepatitis B virus [6]) | SMILES | CC50 at 216 h [3] [µM] | Selectivity Index [8] | Selectivity Index [13] | other results
 | Cn1c(CSc2ccc(F)cc2)nc2c(CN3CCCC3)c(O)ccc21 | 74.8 |  |  | IC50 (Hepatitis B virus [1]): Not Active; IC50 (Hepatitis B virus [2]): Not Active
 | Cn1c(CSc2ccccc2)nc2c(CN3CCCC3)c(O)ccc21 | 227 |  |  | IC50 (Hepatitis B virus [4]): Not Active; IC50 (Hepatitis B virus [5]): Not Active
3.40 | Cn1c(C[S+]([O-])c2ccccc2)nc2c(CN3CCOCC3)c(O)ccc21 (configuration not stated) | 900 | 2.2 |  | IC50 (Hepatitis B virus [7]): Not Active
 | COc1cccc(SCc2nc3c(Cn4ccnc4C)c(O)ccc3n2C)c1 | 103 |  |  | IC50 (Hepatitis B virus [9]): Not Active; IC50 (Hepatitis B virus [10]): Not Active
4.97 | CN1CCN(Cc2c(O)ccc3c2nc(CSc2ccc(F)cc2)n3C)CC1 | 64.5 | 6 |  | IC50 (Hepatitis B virus [11]): Not Active
4.20 | Cc1ccc(S(=O)(=O)Cc2nc3c(Cn4ccnc4)c(O)ccc3n2C)cc1 | 506 | 8.1 |  | IC50 (Hepatitis B virus [12]): Not Active
 | Nc1ccn([C@@H]2CS[C@H](CO)O2)c(=O)n1 [LAMIVUDINE] | 2180 |  | 9.1 | IC50 (Hepatitis B virus [14]): Not Active
 | Cc1ccc(SCc2nc3c(Cn4ccnc4C)c(O)ccc3n2C)cc1 | 91.2 |  | 2.5 | IC50 (Hepatitis B virus [15]): Not Active; pIC50 (Hepatitis B virus [16]): 4.44
 | COc1ccc(SCc2nc3c(Cn4ccnc4)c(O)ccc3n2C)cc1 | 64.5 |  |  | IC50 (Hepatitis B virus [17]): Not Active; IC50 (Hepatitis B virus [18]): Not Active
 | COc1ccc(SCc2nc3c(Cn4ccnc4C)c(O)ccc3n2C)cc1 | 164 |  | 3.7 | IC50 (Hepatitis B virus [19]): Not Active; pIC50 (Hepatitis B virus [16]): 4.35
 | Cn1c(CSc2ccc(F)cc2)nc2c(Cn3ccnc3)c(O)ccc21 | 80.1 |  | 6.9 | IC50 (Hepatitis B virus [20]): Not Active; pIC50 (Hepatitis B virus [16]): 4.94
 | Cn1c(CSc2ccccc2)nc2c(Cn3ccnc3)c(O)ccc21 | 76.3 |  | 8.4 | IC50 (Hepatitis B virus [21]): Not Active; pIC50 (Hepatitis B virus [16]): 5.04
3.72 | Cn1c(C[S+]([O-])c2ccccc2)nc2c(Cn3ccnc3)c(O)ccc21 (configuration not stated) | 557 | 2.9 |  | IC50 (Hepatitis B virus [22]): Not Active
4.57 | CN1CCN(Cc2c(O)ccc3c2nc(CSc2ccccc2)n3C)CC1 | 210 | 7.8 |  | IC50 (Hepatitis B virus [23]): Not Active
3.76 | Cc1ccc([S+]([O-])Cc2nc3c(Cn4ccnc4)c(O)ccc3n2C)cc1 (configuration not stated) | 758 | 4.3 |  | IC50 (Hepatitis B virus [24]): Not Active
 | Cc1ccc(SCc2nc3c(Cn4ccnc4)c(O)ccc3n2C)cc1 | 60.8 |  | 1.9 | IC50 (Hepatitis B virus [25]): Not Active; pIC50 (Hepatitis B virus [16]): 4.49
4.15 | Cn1c(CS(=O)(=O)c2ccccc2)nc2c(Cn3ccnc3)c(O)ccc21 | 623 | 8.9 |  | IC50 (Hepatitis B virus [26]): Not Active
3.49 | Cn1c(CS(=O)(=O)c2ccccc2)nc2c(CN3CCOCC3)c(O)ccc21 | 740 | 2.3 |  | IC50 (Hepatitis B virus [27]): Not Active
 | CN(C)Cc1c(O)ccc2c1nc(CSc1ccccc1)n2C | 245 |  |  | IC50 (Hepatitis B virus [28]): Not Active; IC50 (Hepatitis B virus [29]): Not Active
 | Cc1nccn1Cc1c(O)ccc2c1nc(CSc1ccccc1)n2C | 101 |  | 13 | pIC50 (Hepatitis B virus [16]): 5.11; IC50 (Hepatitis B virus [30]): Not Active
 | Cn1c(CSc2ccccc2)nc2c(CN3CCOCC3)c(O)ccc21 | 86.9 |  |  | IC50 (Hepatitis B virus [31]): Not Active; IC50 (Hepatitis B virus [32]): Not Active
